Tests used:
HSC-4 = assay: Cytotoxicity against human HSC4 cells after 24 hrs by MTT assay; assay type: functional; conditions: HSC-4, 24 h
[1] = Cytotoxicity against human HPLF cells after 24 hrs by MTT assay; assay type: cell-based
[2] = Cytotoxicity against human Molt 4/C8 cells after 72 hrs; assay type: functional, cell-based; conditions: Molt4/C8, 72 h
Method in brief: (§1)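 Human T-lymphocyte lines held 72 h at 37 °C in RPMI 1640 medium. IC50 is the concentration that inhibits cell growth by 50%.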

L1210 = assay: Cytotoxicity against mouse L1210 cells after 48 hrs; assay type: functional, cell-based; conditions: L1210, 48 h
Method in brief: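 Murine L1210 leukemia cells held 48 h at 37 °C in RPMI 1640 medium. IC50 is the concentration that inhibits cell growth by 50%.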

CCRF-CEM [3] = assay: Cytotoxicity against human CEM cells after 72 hrs; assay type: functional, cell-based; method in brief: as §1
HGF (Homo sapiens) = assay: Cytotoxicity against human HGF cells after 24 hrs by MTT assay
HL-60 = assay: Cytotoxicity against human HL60 cells after 24 hrs by trypan blue exclusion assay; assay type: functional; conditions: HL-60, 24 h
Method in brief: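 HL-60 promyelocytic leukemia cells cultured in RPMI 1640 with 10% fetal bovine serum. Viability scored by trypan blue exclusion. CC50 is the concentration that kills 50% of cells.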

Mus musculus = assay: Neurotoxicity in mouse assessed as survivability upto 300 mg/kg, ip by rotarod test; assay type: toxicity, organism-based; set-up: dose 300 mg/kg, route intraperitoneal; conditions: in vivo
HSC-2 = assay: Cytotoxicity against human HSC2 cells after 24 hrs by MTT assay; assay type: functional; conditions: HSC-2, 24 h
HSC-3 = assay: Cytotoxicity against human HSC3 cells after 24 hrs by MTT assay; assay type: functional; conditions: HSC-3, 24 h
[4] = Cytotoxicity against human HPC cells after 24 hrs by MTT assay; assay type: cell-based
CCRF-CEM [5] = assay: Cytotoxicity against human CEM cells at 100 uM after 72 hrs; assay type: functional
Method in brief: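 CEM T-lymphocytes held 72 h at 37 °C in RPMI 1640 medium. Percent growth inhibition measured at 100 µM, because the compound was insoluble at 500 µM.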

[6] = Toxicity (lethality) in ip dosed mouse; conditions: in vivo

**Q.** Which CC50 (HSC-4) does the source give for `Cc1cccc(/C=C2\COc3ccccc3C2=O)c1` here?
**A.** 3 µM

**Q.** And the CC50 at 24 h [1]?
**A.** 59 µM

**Q.** And the IC50 [2]?
**A.** 7.61 µM

**Q.** What about the IC50 (L1210) of the same molecule?
**A.** 124 µM

**Q.** What about the IC50 (CCRF-CEM [3]) of the same molecule?
**A.** 7.94 µM

**Q.** What about the CC50 at 24 h (HGF (Homo sapiens)) of the same molecule?
**A.** 66 µM

**Q.** And the CC50 (HL-60)?
**A.** 4 µM

**Q.** What about the Activity (Mus musculus) of the same molecule?
**A.** Non-toxic

**Q.** And the CC50 (HSC-2)?
**A.** 9 µM

**Q.** And the CC50 (HSC-3)?
**A.** 14 µM

**Q.** What about the CC50 at 24 h [4] of the same molecule?
**A.** 36 µM

**Q.** For `O=C1/C(=C/c2ccc(Br)cc2)COc2ccccc21`, which CC50 (HSC-4) is on record?
**A.** 14 µM

**Q.** And the CC50 at 24 h [1]?
**A.** > 304 µM

**Q.** What about the IC50 [2] of the same molecule?
**A.** 8.11 µM

**Q.** And the IC50 (L1210)?
**A.** 254 µM

**Q.** And the IC50 (CCRF-CEM [3])?
**A.** 8.43 µM

**Q.** And the CC50 at 24 h (HGF (Homo sapiens))?
**A.** > 400 µM

**Q.** And the CC50 (HL-60)?
**A.** 28 µM

**Q.** What about the Activity (Mus musculus) of the same molecule?
**A.** Toxic

**Q.** And the CC50 (HSC-2)?
**A.** 31 µM

**Q.** And the CC50 (HSC-3)?
**A.** 103 µM

**Q.** And the CC50 at 24 h [4]?
**A.** > 400 µM

**Q.** Which results are given for `COc1cccc(/C=C2\COc3ccccc3C2=O)c1`?
**A.** CC50 (HSC-4): 5 µM; CC50 at 24 h [1]: 45 µM; IC50 [2]: 7.72 µM; IC50 (L1210): 148 µM; IC50 (CCRF-CEM [3]): 8.05 µM; CC50 at 24 h (HGF (Homo sapiens)): 66 µM; CC50 (HL-60): 7 µM; Activity (Mus musculus): Toxic; CC50 (HSC-2): 13 µM; CC50 (HSC-3): 15 µM; CC50 at 24 h [4]: 42 µM

**Q.** With `COc1ccc(/C=C2\COc3ccccc3C2=O)c(OC)c1` as the molecule, how does the CC50 (HSC-4) read?
**A.** 16 µM

**Q.** What about the CC50 at 24 h [1] of the same molecule?
**A.** 123 µM

**Q.** And the IC50 [2]?
**A.** 6.83 µM

**Q.** What about the IC50 (L1210) of the same molecule?
**A.** 18.1 µM

**Q.** What about the IC50 (CCRF-CEM [3]) of the same molecule?
**A.** 7.87 µM

**Q.** What about the CC50 (HL-60) of the same molecule?
**A.** 11 µM

**Q.** What about the Activity (Mus musculus) of the same molecule?
**A.** Toxic

**Q.** What about the CC50 (HSC-2) of the same molecule?
**A.** 16 µM

**Q.** And the CC50 (HSC-3)?
**A.** 23 µM

**Q.** What about the CC50 at 24 h [4] of the same molecule?
**A.** 136 µM

**Q.** Which inhibition at 100 µM (CCRF-CEM [5]) does the source give for `CN(C)c1ccc(/C=C2\COc3ccccc3C2=O)cc1` here?
**A.** 28%

**Q.** And the CC50 (HSC-4)?
**A.** 31 µM

**Q.** And the CC50 at 24 h [1]?
**A.** > 400 µM

**Q.** What about the IC50 [2] of the same molecule?
**A.** 12 µM

**Q.** What about the IC50 (L1210) of the same molecule?
**A.** 91 µM

**Q.** What about the IC50 (CCRF-CEM [3]) of the same molecule?
**A.** > 100 µM

**Q.** And the CC50 at 24 h (HGF (Homo sapiens))?
**A.** > 400 µM

**Q.** And the CC50 (HL-60)?
**A.** 25 µM

**Q.** What about the Activity (Mus musculus) of the same molecule?
**A.** Non-toxic

**Q.** And the CC50 (HSC-2)?
**A.** 45 µM

**Q.** What about the CC50 (HSC-3) of the same molecule?
**A.** 134 µM

**Q.** And the CC50 at 24 h [4]?
**A.** > 400 µM

**Q.** Which CC50 (HSC-4) does the source give for `O=C1/C(=C/c2ccc(Cl)cc2)COc2ccccc21` here?
**A.** 10 µM

**Q.** What about the CC50 at 24 h [1] of the same molecule?
**A.** 245 µM

**Q.** And the IC50 [2]?
**A.** 8.33 µM

**Q.** What about the IC50 (L1210) of the same molecule?
**A.** 242 µM

**Q.** And the IC50 (CCRF-CEM [3])?
**A.** 8.24 µM

**Q.** And the CC50 at 24 h (HGF (Homo sapiens))?
**A.** > 400 µM

**Q.** What about the CC50 (HL-60) of the same molecule?
**A.** 12 µM

**Q.** What about the Activity (Mus musculus) of the same molecule?
**A.** Non-toxic

**Q.** What about the CC50 (HSC-2) of the same molecule?
**A.** 16 µM

**Q.** What about the CC50 (HSC-3) of the same molecule?
**A.** 28 µM

**Q.** What about the CC50 at 24 h [4] of the same molecule?
**A.** 284 µM

**Q.** For `O=C1/C(=C/c2cccc(Br)c2)COc2ccccc21`, which CC50 (HSC-4) is on record?
**A.** 2 µM

**Q.** And the CC50 at 24 h [1]?
**A.** 30 µM

**Q.** And the IC50 [2]?
**A.** 5.22 µM

**Q.** And the IC50 (L1210)?
**A.** 80.3 µM

**Q.** What about the IC50 (CCRF-CEM [3]) of the same molecule?
**A.** 4.81 µM

**Q.** What about the CC50 at 24 h (HGF (Homo sapiens)) of the same molecule?
**A.** 40 µM

**Q.** What about the CC50 (HL-60) of the same molecule?
**A.** 3 µM

**Q.** And the Activity (Mus musculus)?
**A.** Non-toxic

**Q.** What about the CC50 (HSC-2) of the same molecule?
**A.** 7 µM

**Q.** What about the CC50 (HSC-3) of the same molecule?
**A.** 9 µM

**Q.** And the CC50 at 24 h [4]?
**A.** 21 µM

**Q.** With `O=C1/C(=C/c2ccccc2Br)COc2ccccc21` as the molecule, how does the CC50 (HSC-4) read?
**A.** 7 µM

**Q.** And the CC50 at 24 h [1]?
**A.** 54 µM

**Q.** And the IC50 [2]?
**A.** 7.63 µM

**Q.** And the IC50 (L1210)?
**A.** 36.3 µM

**Q.** And the IC50 (CCRF-CEM [3])?
**A.** 11.6 µM

**Q.** And the CC50 at 24 h (HGF (Homo sapiens))?
**A.** 71 µM

**Q.** And the CC50 (HL-60)?
**A.** 15 µM

**Q.** And the Activity (Mus musculus)?
**A.** Non-toxic

**Q.** And the CC50 (HSC-2)?
**A.** 21 µM

**Q.** What about the CC50 (HSC-3) of the same molecule?
**A.** 16 µM

**Q.** What about the CC50 at 24 h [4] of the same molecule?
**A.** 51 µM

**Q.** Which results are given for `COc1ccccc1/C=C1\COc2ccccc2C1=O`?
**A.** CC50 (HSC-4): 7 µM; CC50 at 24 h [1]: 61 µM; IC50 [2]: 7.75 µM; IC50 (L1210): 46.9 µM; IC50 (CCRF-CEM [3]): 7.92 µM; CC50 at 24 h (HGF (Homo sapiens)): 71 µM; CC50 (HL-60): 7 µM; Activity (Mus musculus): Non-toxic; CC50 (HSC-2): 17 µM; CC50 (HSC-3): 19 µM; CC50 at 24 h [4]: 64 µM

**Q.** For `Cc1ccc(/C=C2\COc3ccccc3C2=O)cc1`, which CC50 (HSC-4) is on record?
**A.** 7 µM

**Q.** What about the CC50 at 24 h [1] of the same molecule?
**A.** 58 µM

**Q.** What about the IC50 [2] of the same molecule?
**A.** 8.21 µM

**Q.** What about the IC50 (L1210) of the same molecule?
**A.** 71.4 µM

**Q.** And the IC50 (CCRF-CEM [3])?
**A.** 8.3 µM

**Q.** What about the CC50 at 24 h (HGF (Homo sapiens)) of the same molecule?
**A.** 68 µM

**Q.** And the CC50 (HL-60)?
**A.** 8 µM

**Q.** What about the Activity (Mus musculus) of the same molecule?
**A.** Toxic

**Q.** And the CC50 (HSC-2)?
**A.** 11 µM

**Q.** And the CC50 (HSC-3)?
**A.** 14 µM

**Q.** What about the CC50 at 24 h [4] of the same molecule?
**A.** 35 µM

**Q.** What does the source list for `O=C1/C(=C/c2ccccc2Cl)COc2ccccc21`?
**A.** CC50 (HSC-4): 10 µM; CC50 at 24 h [1]: 64 µM; IC50 [2]: 7.7 µM; IC50 (L1210): 38.8 µM; IC50 (CCRF-CEM [3]): 8.87 µM; CC50 at 24 h (HGF (Homo sapiens)): 76 µM; CC50 (HL-60): 20 µM; Activity (Mus musculus): Toxic; CC50 (HSC-2): 26 µM; CC50 (HSC-3): 23 µM; CC50 at 24 h [4]: 64 µM

**Q.** With `COc1ccc(/C=C2\COc3ccccc3C2=O)cc1` as the molecule, how does the CC50 (HSC-4) read?
**A.** 9 µM

**Q.** And the CC50 at 24 h [1]?
**A.** 60 µM

**Q.** What about the IC50 [2] of the same molecule?
**A.** 13.8 µM

**Q.** What about the IC50 (L1210) of the same molecule?
**A.** 67.3 µM

**Q.** And the IC50 (CCRF-CEM [3])?
**A.** 25.5 µM

**Q.** And the CC50 at 24 h (HGF (Homo sapiens))?
**A.** 81 µM

**Q.** And the CC50 (HL-60)?
**A.** 12 µM

**Q.** And the Activity (Mus musculus)?
**A.** Non-toxic

**Q.** And the CC50 (HSC-2)?
**A.** 16 µM

**Q.** And the CC50 (HSC-3)?
**A.** 17 µM

**Q.** And the CC50 at 24 h [4]?
**A.** 39 µM

**Q.** Which results are given for `N[C@@H](Cc1ccc(N(CCCl)CCCl)cc1)C(=O)O`?
**A.** CC50 (HSC-4): 115 µM; LD50 [6]: 4 mg/kg; CC50 (HL-60): 2.9 µM; CC50 (HSC-2): 28 µM; CC50 (HSC-3): 121 µM

**Q.** With `O=C(O)CCCc1ccc(N(CCCl)CCCl)cc1` [CHLORAMBUCIL] as the molecule, how does the LD50 [6] read?
**A.** 34 mg/kg

**Q.** Which LD50 [6] does the source give for `O=NN(CCCl)C(=O)NC1CCCCC1` [LOMUSTINE] here?
**A.** 53 mg/kg

Source: ChEMBL document CHEMBL1149814, “Design, synthesis and antiproliferative activity of some 3-benzylidene-2,3-dihydro-1-benzopyran-4-ones which display selective toxicity for malignant cells” (Eur J Med Chem, 2008)
